Values after ≈ are worked out from the molar mass of the structure shown.
Legend:
[1] = test system: Mycobacterium tuberculosis; assay: Antimycobacterial activity against Mycobacterium tuberculosis H37Rv after 14 days; format: functional; details: 336 h
[2] = test system: Mycobacterium tuberculosis; assay: Antimycobacterial activity against Mycobacterium tuberculosis H37Rv after 21 days; format: functional; details: 504 h
[3] = test system: Mycobacterium avium; assay: Antimycobacterial activity against INH/RIF/OFX resistant Mycobacterium avium 330/88 after 14 days; format: functional; details: 330/88, 336 h
[4] = test system: Mycobacterium avium; assay: Antimycobacterial activity against INH/RIF/OFX resistant Mycobacterium avium 330/88 after 21 days; format: functional; details: 330/88, 504 h
[5] = test system: Mycobacterium kansasii; assay: Antimycobacterial activity against Mycobacterium kansasii 235/80 after 7 days; format: functional; details: 235/80, 168 h
[6] = test system: Mycobacterium kansasii; assay: Antimycobacterial activity against Mycobacterium kansasii 235/80 after 14 days; format: functional; details: 235/80, 336 h
[7] = test system: Mycobacterium kansasii; assay: Antimycobacterial activity against Mycobacterium kansasii 235/80 after 21 days; format: functional; details: 235/80, 504 h
[8] = test system: Mycobacterium kansasii; assay: Antimycobacterial activity against Mycobacterium kansasii 6509/96 after 7 days; format: functional; details: 6509/96, 168 h
[9] = test system: Mycobacterium kansasii; assay: Antimycobacterial activity against Mycobacterium kansasii 6509/96 after 14 days; format: functional; details: 6509/96, 336 h
[10] = test system: Mycobacterium kansasii; assay: Antimycobacterial activity against Mycobacterium kansasii 6509/96 after 21 days; format: functional; details: 6509/96, 504 h
[11] = test system: HepG2; assay: Cytotoxicity against human HepG2 cells assessed as reduction in cell viability by MTS assay; format: cell-based
Summary of the method: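 HepG2 human hepatocellular carcinoma cells (passage 2-4) were cultured in Eagle's MEM with 10% FBS, 1% L-glutamine and non-essential amino acids. Compounds were dissolved in DMSO and tested in triplicate at eight concentrations. Viability was read by colorimetric MTS tetrazolium reduction. Controls were 100% viability and 0% viability (10% DMSO). IC50 is the concentration reducing viability to 50% of control.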

| Compound | MIC [1] [µM] | MIC [2] [µM] | MIC [3] [µM] | MIC [4] [µM] | MIC [5] [µM] | MIC [6] [µM] | MIC [7] [µM] | MIC [8] [µM] | MIC [9] [µM] | MIC [10] [µM] | IC50 [11] [µM] |
| --- | --- | --- | --- | --- | --- | --- | --- | --- | --- | --- | --- |
| CCCCCNc1nnc(-c2ccncc2)o1 | 62.5 (≈ 14.5 µg/mL) | 62.5 (≈ 14.5 µg/mL) | > 1000 | > 1000 | 500 (≈ 116 µg/mL) | 1000 (≈ 232 µg/mL) | 1000 (≈ 232 µg/mL) | 500 (≈ 116 µg/mL) | 1000 (≈ 232 µg/mL) | 1000 (≈ 232 µg/mL) | – |
| CCCCCCCCNC(=O)NNC(=O)c1ccncc1 | 62.5 (≈ 18.3 µg/mL) | 125 (≈ 36.5 µg/mL) | 250 (≈ 73.1 µg/mL) | 250 (≈ 73.1 µg/mL) | 32 (≈ 9.36 µg/mL) | 62.5 (≈ 18.3 µg/mL) | 125 (≈ 36.5 µg/mL) | 62.5 (≈ 18.3 µg/mL) | 125 (≈ 36.5 µg/mL) | 250 (≈ 73.1 µg/mL) | > 500 |
| CCCCCCCCCCCCCCCCCCNC(=O)NNC(=O)c1ccncc1 | 250 (≈ 108 µg/mL) | 250 (≈ 108 µg/mL) | 250 (≈ 108 µg/mL) | 250 (≈ 108 µg/mL) | 250 (≈ 108 µg/mL) | 250 (≈ 108 µg/mL) | 250 (≈ 108 µg/mL) | 250 (≈ 108 µg/mL) | 250 (≈ 108 µg/mL) | 250 (≈ 108 µg/mL) | > 50 |
| CCCCCCCCCCCCNC(=O)NNC(=O)c1ccncc1 | 32 (≈ 11.2 µg/mL) | 32 (≈ 11.2 µg/mL) | 32 (≈ 11.2 µg/mL) | 62.5 (≈ 21.8 µg/mL) | 32 (≈ 11.2 µg/mL) | 62.5 (≈ 21.8 µg/mL) | 125 (≈ 43.6 µg/mL) | 62.5 (≈ 21.8 µg/mL) | 62.5 (≈ 21.8 µg/mL) | 62.5 (≈ 21.8 µg/mL) | > 50 |
| CCCCCCCCCCNC(=O)NNC(=O)c1ccncc1 | 16 (≈ 5.13 µg/mL) | 32 (≈ 10.3 µg/mL) | 500 (≈ 160 µg/mL) | 500 (≈ 160 µg/mL) | 32 (≈ 10.3 µg/mL) | 62.5 (≈ 20 µg/mL) | 125 (≈ 40.1 µg/mL) | 125 (≈ 40.1 µg/mL) | 250 (≈ 80.1 µg/mL) | 250 (≈ 80.1 µg/mL) | > 250 |
| CCCCCCCCCCCNC(=O)NNC(=O)c1ccncc1 | 32 (≈ 10.7 µg/mL) | 62.5 (≈ 20.9 µg/mL) | 125 (≈ 41.8 µg/mL) | 125 (≈ 41.8 µg/mL) | 16 (≈ 5.35 µg/mL) | 32 (≈ 10.7 µg/mL) | 62.5 (≈ 20.9 µg/mL) | 62.5 (≈ 20.9 µg/mL) | 125 (≈ 41.8 µg/mL) | 125 (≈ 41.8 µg/mL) | > 50 |
| CCCCCCCCCCCCCNc1nnc(-c2ccncc2)o1 | 250 (≈ 86.1 µg/mL) | 250 (≈ 86.1 µg/mL) | 250 (≈ 86.1 µg/mL) | 250 (≈ 86.1 µg/mL) | 250 (≈ 86.1 µg/mL) | 250 (≈ 86.1 µg/mL) | 250 (≈ 86.1 µg/mL) | 125 (≈ 43.1 µg/mL) | 250 (≈ 86.1 µg/mL) | 250 (≈ 86.1 µg/mL) | – |
| CCCCNc1nnc(-c2ccncc2)o1 | 250 (≈ 54.6 µg/mL) | 500 (≈ 109 µg/mL) | > 1000 | > 1000 | 500 (≈ 109 µg/mL) | 1000 (≈ 218 µg/mL) | 1000 (≈ 218 µg/mL) | 1000 (≈ 218 µg/mL) | 1000 (≈ 218 µg/mL) | 1000 (≈ 218 µg/mL) | – |
| CCCNc1nnc(-c2ccncc2)o1 | 500 (≈ 102 µg/mL) | 500 (≈ 102 µg/mL) | > 1000 | > 1000 | 500 (≈ 102 µg/mL) | 1000 (≈ 204 µg/mL) | 1000 (≈ 204 µg/mL) | 1000 (≈ 204 µg/mL) | 1000 (≈ 204 µg/mL) | 1000 (≈ 204 µg/mL) | – |
| CCCCCCCCCCCCCCCNC(=O)NNC(=O)c1ccncc1 | 32 (≈ 12.5 µg/mL) | 62.5 (≈ 24.4 µg/mL) | 125 (≈ 48.8 µg/mL) | 125 (≈ 48.8 µg/mL) | 32 (≈ 12.5 µg/mL) | 62.5 (≈ 24.4 µg/mL) | 62.5 (≈ 24.4 µg/mL) | 62.5 (≈ 24.4 µg/mL) | 62.5 (≈ 24.4 µg/mL) | 125 (≈ 48.8 µg/mL) | > 75 |
| CCCCCCNc1nnc(-c2ccncc2)o1 | 250 (≈ 61.6 µg/mL) | 250 (≈ 61.6 µg/mL) | 500 (≈ 123 µg/mL) | 500 (≈ 123 µg/mL) | 250 (≈ 61.6 µg/mL) | 500 (≈ 123 µg/mL) | 500 (≈ 123 µg/mL) | 125 (≈ 30.8 µg/mL) | 250 (≈ 61.6 µg/mL) | 500 (≈ 123 µg/mL) | – |
| CCCCCCCNc1nnc(-c2ccncc2)o1 | 125 (≈ 32.5 µg/mL) | 125 (≈ 32.5 µg/mL) | 500 (≈ 130 µg/mL) | 500 (≈ 130 µg/mL) | 250 (≈ 65.1 µg/mL) | 500 (≈ 130 µg/mL) | 500 (≈ 130 µg/mL) | 250 (≈ 65.1 µg/mL) | 500 (≈ 130 µg/mL) | 500 (≈ 130 µg/mL) | – |

Source: ChEMBL document CHEMBL4152223 (Eur J Med Chem, 2018)
